Test results as given in ChEMBL document CHEMBL4049454, “7-Substituted 2-Nitro-5,6-dihydroimidazo[2,1-b][1,3]oxazines: Novel Antitubercular Agents Lead to a New Preclinical Candidate for Visceral Leishmaniasis” (J Med Chem, 2017).
The source made the active and inactive calls. The rule behind the calls is not given here.

Key:
[1] = system: Mycobacterium tuberculosis; test: Antitubercular activity against Mycobacterium tuberculosis infected in BALB/c mouse assessed as reduction in bacterial burden at 100 mg/kg, po qd administered every 5 days a week for 3 weeks; type: functional, organism-based
In short: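 Acute infection model in BALB/c mice: dosing at 100 mg/kg daily, 5 days a week for 3 weeks, starting day 11 after infection. Read-out is CFU reduction in treated mice, usually reported as a ratio of mean CFU reduction versus mice given the reference nitroimidazole.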

Leishmania infantum = test: Antileishmanial activity against Leishmania infantum infected in primary peritoneal mouse macrophages by luciferase reporter gene assay; type: functional
In short: (§1)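 Run at LMPH as IC50 determinations. L. infantum was grown in primary peritoneal mouse macrophages and T. cruzi on human lung fibroblasts (MRC-5). Each value is the mean of at least two independent determinations, run alongside MRC-5 and macrophage cytotoxicity tests.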

[2] = Extrapolated AUCinfinity in swiss albino mouse plasma at 40 mg/kg, po by LC-MS/MS analysis
Trypanosoma cruzi = test: […] activity against Trypanosoma cruzi infected in human MRC-5 cells by luciferase reporter gene assay; type: functional, cell-based; settings: MRC5; in short: as §1
[3] = Apparent permeability from apical to basolateral side in human Caco2 cells after 150 mins by LC-MS/MS analysis; type: ADME, cell-based; settings: Caco-2
[4] = Apparent permeability from basolateral to apical side in human Caco2 cells after 150 mins by LC-MS/MS analysis; type: ADME, cell-based; settings: Caco-2

In the case of `C[C@]1(COCc2ccc(-c3ccc(OC(F)(F)F)cc3)cc2)CCn2cc([N+](=O)[O-])nc2O1`, the Activity [1] is reported as “Active”.

For `O=[N+]([O-])c1cn2c(n1)OC(COc1ccc(-c3ccc(F)nc3)nc1)CC2` (stereo not drawn), the IC50 (Leishmania infantum) was > 64000 nM.

In the case of `O=[N+]([O-])c1cn2c(n1)OC[C@@H](OCc1ccc(OC(F)(F)F)cc1)C2`, the Activity [1] is reported as “Active”.

For `O=[N+]([O-])c1cn2c(n1)OC(COCc1ccc(-c3ccc(OC(F)(F)F)cc3)cc1)CC2` (stereo not drawn), the AUC(0-inf) [2] was 47100 ng·h/mL.

With `O=[N+]([O-])c1cn2c(n1)OC(COc1ccc(OC(F)(F)F)cc1)CC2` (stereo not drawn) the IC50 (Trypanosoma cruzi) was 61 nM.

For `C[C@]1(COc2ccc(OC(F)(F)F)cc2)Cn2cc([N+](=O)[O-])nc2O1`, the Papp A→B at […] [3] was 22.6 ×10⁻⁶ cm/s and the Papp B→A at […] [4] was 24.7 ×10⁻⁶ cm/s.

In the case of `O=[N+]([O-])c1cn2c(n1)OC(COc1ccc(-c3ccc(F)cc3)cc1)CC2` (stereo not drawn), the IC50 (Trypanosoma cruzi) is reported as 63 nM.
